Assay outcomes from PubChem.
This is a sample that favours compounds with a hit; in the whole collection about 2% have one here.
HSP90 inh = blocks HSP90-mediated luciferase refolding in reticulocyte lysate | Rabbit reticulocyte lysate, luciferase refolding luminescence, 3 h | inhibition, % at 5.6 µM | 290,000 tested, 0.91% active | AID 1789;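 active = inhibition above the screen-wide mean plus 3 SD, computed separately per campaign, cut at about 16% in these data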;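 also: 0% = DMSO wells and 100% = 60 µM geldanamycin wells; inhibitors lower the luminescence because luciferase stays unfolded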
STAT3 activator = STAT3 signaling activation; U3A cells, IL-6 STAT3-luciferase reporter, luminescence; 100% = signal with IL-6 EC80 alone; activation (% of control), % at 5.6 µM; 190,000 tested, 0.91% active;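 active = activation above the screen-wide mean of compound activation plus 3 SD, cut at about 130% in these data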;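 also: 0% = background luminescence of wells with medium and substrate only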
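Detection: reporter luminescence signal / Assay system: STAT1-lacking human U3A cells, STAT3 luciferase reporter / Incubation: compound pre-incubation 1 h before IL-6, then 6 h stimulation at 37 °C / Control set: IL-6-only high control / Read-out: % activation relative to IL-6 control / Probe or stimulus: Interleukin-6, 33 ng/mL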
STAT1 inh = inhibitors of IFN-gamma induced STAT1 signaling | NIH 3T3 STAT1-luciferase reporter, luminescence | 200,000 tested, 0.35% active | inhibition, % at 5.5 µM;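 active = inhibition above a set limit, the mean inhibition across all tested compounds plus 3 SD, cut at about 34% in these data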;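 also: 0% = IFN-gamma with DMSO and 100% = IFN-gamma with 300 µM nifuroxazide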
STAT3 inh-1 = STAT3 signaling inhibition | U3A cells, IL-6 STAT3-luciferase reporter, luminescence; host cell line lacks STAT1 | inhibition, % at 5.5 µM | 190,000 tested, 0.89% active;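 active = inhibition above the mean inhibition across all screened compounds plus 3 SD, cut at about 44% in these data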;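 also: 0% = DMSO only wells and 100% = 100 µM nifuroxazide control wells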
STAT3 inh-2 = STAT3 inhibition, confirmation assay | inhibition, % at 5.7 µM | U3A cells, IL-6 STAT3 luciferase reporter, luminescence; cell line lacks STAT1 | shares compounds with STAT3 inh-1 | 1,200 tested, 45% active;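 active = inhibition above the hit cutoff computed for the primary STAT3 screen, cut at about 44% in these data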;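 also: 0% = IL-6 plus DMSO and 100% = IL-6 plus nifuroxazide control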
NFkB inh 2 = inhibits NF-kappaB, counter-screen to STAT3 inhibitors | shares compounds with STAT3 inh-1 | HEK293T NF-kB luciferase reporter, TNF-alpha induced | inhibition, % at 5.7 µM | 1,200 tested, 36% active;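 active = inhibition above the mean of solvent-only control wells plus 3 SD, cutoff set per campaign, cut at about 13% in these data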;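 also: 0% = TNF-alpha with DMSO and 100% = TNF-alpha with MG high control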
STAT1 inh 2 = STAT1 inhibition in STAT3 inhibitor counter-screen; inhibition, % at 5.7 µM; shares compounds with STAT3 inh-1; NIH 3T3 STAT1-luciferase reporter, IFN-gamma induced, luminescence; 1,200 tested, 27% active;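 active = inhibition above the mean plus 3 SD of solvent-only control wells, limit set per screening run, cut at about 16% in these data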;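 also: 0% = DMSO with IFN-gamma and 100% = nifuroxazide control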
An asterisk follows results filed as active.

What do the screens show for `COc1ccc(CCNC(=O)CCSCc2ccccc2F)cc1OC`?
HSP90 inh: -0.8

What do the screens show for `CCCC(=O)Nc1cc2c3c(c1)C(C)C(=O)N3CCC2` (configuration not stated)?
HSP90 inh: -3.3

How did O=C(Nc1ccccc1)c1cc2ccccc2o1 do in these assays?
HSP90 inh: 13.0; STAT3 activator: 65.1; STAT1 inh: -48.5; STAT3 inh-1: 43.5*; STAT3 inh-2: 10.4; NFkB inh 2: -43.0; STAT1 inh 2: -119.9

What do the screens show for `COc1cc(C)c(Cl)cc1S(=O)(=O)NCc1ccncc1`?
HSP90 inh: 0.7; STAT3 activator: 42.2; STAT1 inh: 21.2; STAT3 inh-1: 70.5*; STAT3 inh-2: 66.0*; NFkB inh 2: 19.4*; STAT1 inh 2: 21.2*

What do the screens show for `COc1ccc(NC(=S)Nc2ncccc2C)c(OC)c1`?
HSP90 inh: -2.4; STAT3 activator: 66.2; STAT1 inh: -25.6; STAT3 inh-1: 46.7*; STAT3 inh-2: 39.9; NFkB inh 2: -16.5; STAT1 inh 2: -42.4

What do the screens show for `O=C(Nc1ccncc1)c1ccc2c(c1)C(=O)N(C1CCCCC1)C2=O`?
HSP90 inh: 2.5; STAT3 activator: 38.4; STAT1 inh: 5.9; STAT3 inh-1: 75.3*; STAT3 inh-2: 66.0*; NFkB inh 2: 9.8; STAT1 inh 2: 0.9

How did c1ccc(OCCCCn2cnc3ccccc32)cc1 do in these assays?
HSP90 inh: 7.3; STAT3 activator: 65.8; STAT1 inh: 12.8; STAT3 inh-1: 43.5*; STAT3 inh-2: 34.9; NFkB inh 2: -6.7; STAT1 inh 2: -2.5

Results for O=S(=O)(NCc1ccncc1)c1ccc(Br)s1 ?
HSP90 inh: 5.0; STAT3 activator: 33.8; STAT1 inh: 30.7; STAT3 inh-1: 82.6*; STAT3 inh-2: 80.2*; NFkB inh 2: 27.3*; STAT1 inh 2: 26.7*

Results for CCC(=O)c1ccc(OCC(O)Cn2c(C)nc3ccccc32)cc1 (configuration not stated) ?
HSP90 inh: 1.3; STAT3 activator: 47.9; STAT1 inh: 30.4; STAT3 inh-1: 63.6*; STAT3 inh-2: 53.1*; NFkB inh 2: 14.5*; STAT1 inh 2: 19.9*

What do the screens show for `CN(CCc1ccccc1)C1CCCN(S(=O)(=O)N(C)C)C1` (configuration not stated)?
HSP90 inh: -5.4

Results for COc1ccc2cc(-c3cc(C(=O)OCC(=O)NC4CCS(=O)(=O)C4)c4ccccc4n3)ccc2c1 (configuration not stated) ?
HSP90 inh: 12.4; STAT3 activator: 47.2; STAT1 inh: -17.5; STAT3 inh-1: 62.4*; STAT3 inh-2: 41.4; NFkB inh 2: 1.2; STAT1 inh 2: -16.8

What do the screens show for `Cc1ccccc1-n1ncc2c1CC(C)(C)CC2NC(=O)c1snnc1C` (configuration not stated)?
HSP90 inh: -5.8

How did CC(C)Cc1nnc(NC(=O)CCC(=O)NC2CCCCC2)s1 do in these assays?
HSP90 inh: 0.7

Results for O=C(CSc1nnc(-c2cccs2)o1)c1cccs1 ?
HSP90 inh: 0.3; STAT3 activator: 102.5; STAT1 inh: -44.6; STAT3 inh-1: -0.2

What do the screens show for `Cc1cc(C)n(-c2ccc(C(=O)OCC(=O)Nc3ccccc3[N+](=O)[O-])cc2)n1`?
HSP90 inh: 6.1; STAT3 activator: 109.5; STAT1 inh: 2.0; STAT3 inh-1: -16.9

What do the screens show for `Cc1cc(Nc2cccc([N+](=O)[O-])c2)n2c(nc3ccccc32)c1C#N`?
HSP90 inh: 2.0; STAT3 activator: 31.7; STAT1 inh: 8.0; STAT3 inh-1: 79.7*; STAT3 inh-2: 73.4*; NFkB inh 2: 45.7*; STAT1 inh 2: 55.1*

How did N#Cc1c(NC(=O)CSc2ncn[nH]2)sc2c1CCCC2 do in these assays?
HSP90 inh: 4.2; STAT3 activator: 52.0; STAT1 inh: 21.2; STAT3 inh-1: 60.4*; STAT3 inh-2: 57.0*; NFkB inh 2: 18.0*; STAT1 inh 2: 2.3

What do the screens show for `COC(=O)c1sc2nc(C)cc(C)c2c1N`?
HSP90 inh: 0.0; STAT3 activator: 85.9; STAT1 inh: -17.6; STAT3 inh-1: 20.4

How did Cc1c(C(C)C)c(=O)n(-c2ccc(S(=O)(=O)NCc3ccccc3)cc2)n1C do in these assays?
HSP90 inh: 2.2; STAT3 activator: 31.7; STAT1 inh: 27.8; STAT3 inh-1: 81.1*; STAT3 inh-2: 79.7*; NFkB inh 2: 29.6*; STAT1 inh 2: 21.1*

Results for CCN(CC)S(=O)(=O)c1ccc(NC(=O)c2ccc(N(C)S(C)(=O)=O)cc2)cc1 ?
HSP90 inh: 3.2; STAT3 activator: 34.8; STAT1 inh: 4.3; STAT3 inh-1: 80.5*; STAT3 inh-2: 71.7*; NFkB inh 2: 29.5*; STAT1 inh 2: 7.0

Results for CC(=O)/C(N=Nc1ccc2c(c1)OCO2)=C(\C)O ?
HSP90 inh: -3.7; STAT3 activator: 107.5; STAT1 inh: -42.7; STAT3 inh-1: -6.4

Results for CC(C)(C)NC(=O)COC(=O)/C=C/c1ccccc1[N+](=O)[O-] ?
HSP90 inh: -3.2; STAT3 activator: 106.0; STAT1 inh: 10.6; STAT3 inh-1: -8.9

Results for Cc1ccc(Cn2ncc3c(N4CCN(c5ccc(C)cc5)CC4)ncnc32)cc1 ?
HSP90 inh: 0.7; STAT3 activator: 46.5; STAT1 inh: 4.8; STAT3 inh-1: 68.9*; STAT3 inh-2: 63.0*; NFkB inh 2: 20.1*; STAT1 inh 2: 7.5

Results for Cc1ccc(Oc2ccc(C(=O)NCc3ccncc3)cc2)cc1 ?
HSP90 inh: -0.8; STAT3 activator: 58.4; STAT1 inh: 21.1; STAT3 inh-1: 52.1*; STAT3 inh-2: 44.0*; NFkB inh 2: 11.1; STAT1 inh 2: 7.5

How did CN(C)C(=O)NC1c2ccccc2-c2ccccc21 do in these assays?
HSP90 inh: -0.8

How did COCCCNC(=O)c1ccc(S(=O)(=O)c2ccc(C)cc2)c(NC(C)=O)c1 do in these assays?
HSP90 inh: -2.0

What do the screens show for `CC(=O)Nc1ccc(S(=O)(=O)Oc2ccc(N3C(=O)C4CCCCC4C3=O)cc2)cc1` (configuration not stated)?
HSP90 inh: 2.0; STAT3 activator: 42.7; STAT1 inh: 17.1; STAT3 inh-1: 73.1*; STAT3 inh-2: 61.1*; NFkB inh 2: 20.4*; STAT1 inh 2: 18.5*

What do the screens show for `COc1ccc2cc(-c3cc(C(=O)OCC(=O)Nc4c(C)n(C)n(-c5ccccc5)c4=O)c4ccccc4n3)ccc2c1`?
HSP90 inh: 3.4; STAT3 activator: 61.5; STAT1 inh: -10.2; STAT3 inh-1: 46.6*; STAT3 inh-2: 55.6*; NFkB inh 2: 10.0; STAT1 inh 2: -15.3

What do the screens show for `Cc1cc(S(=O)(=O)N2c3ccc(F)cc3CCC2C)ccc1-n1cnnn1` (configuration not stated)?
HSP90 inh: -0.4
